esBAF inh – Bmi1 luciferase reporter increase in mESCs, primary screen, esBAF inhibitor project, mouse ES cells, Bmi1 luciferase knock-in, single point | 24 h; 100% = twice the neutral-well signal | reporter increase, % at 12.5 µM | 350,000 compounds, 2% hits | AID 602393, 2012; in the data active = activation above about 40%;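 also: 0% = median of the plate's neutral control wells and 100% = double that signal; a rise in the Bmi1 reporter signal indicates esBAF inhibition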
Cneo AK release – Cryptococcus neoformans cell lysis inducers, primary screen, AK release luminescence, single concentration; C. neoformans lysis, adenylate kinase release luminescence, 4 h; normalised: neutral wells 0, clomiphene wells 100; lysis activity, % at 15 µM; 360,000 compounds, 0.2% hits; AID 651654, 2012;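 active = mean lysis activity across replicates of at least 80%, whatever share of replicates individually reach that level; inactive = mean lysis activity below 80%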
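Test system: log-phase Cryptococcus neoformans yeast cells. Input: 5 × 10^6 yeast cells/mL. Medium: fresh YPD growth medium. Doses: single dose. Incubation: static 4 h at 37 °C with compound, 1 h detection. Measured by: luminescent adenylate kinase detection reagent. Read-out: signal increase indicating cell lysis. Benchmarks: Clomiphene.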
Env fusion inh – inhibitors of HIV-1 Env-driven cell-cell fusion, primary screen, HeLa-JRFL effector, CEM21 target cells, luciferase; inhibition, % at 12.3 µM; 360,000 compounds, 1.1% hits; AID 651610, 2012;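 active = mean replicate inhibition score of at least 50 and every replicate individually at or above 50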;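 also: 0% = plate neutral controls and 100% = maraviroc near 300 nM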
ERAP1 HTS inh – human ERAP1 aminopeptidase inhibitors, primary screen, biochemical, single point, plate reader. Endoplasmic reticulum aminopeptidase 1 (Homo sapiens), Q9NZ08. recombinant ERAP1, Leu-AMC fluorescence, 60 min. inhibition, % at 10.7 µM. 340,000 compounds, 0.15% hits. AID 652197, 2013;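 active = mean replicate inhibition of at least 30%, or all replicates individually reaching that 30% level; inactive = mean below 30% and not every replicate reaching it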;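 also: 0% = neutral control wells and 100% = L-leucinethiol positive control wells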
Target sequence (Q9NZ08 whole entry, looked up): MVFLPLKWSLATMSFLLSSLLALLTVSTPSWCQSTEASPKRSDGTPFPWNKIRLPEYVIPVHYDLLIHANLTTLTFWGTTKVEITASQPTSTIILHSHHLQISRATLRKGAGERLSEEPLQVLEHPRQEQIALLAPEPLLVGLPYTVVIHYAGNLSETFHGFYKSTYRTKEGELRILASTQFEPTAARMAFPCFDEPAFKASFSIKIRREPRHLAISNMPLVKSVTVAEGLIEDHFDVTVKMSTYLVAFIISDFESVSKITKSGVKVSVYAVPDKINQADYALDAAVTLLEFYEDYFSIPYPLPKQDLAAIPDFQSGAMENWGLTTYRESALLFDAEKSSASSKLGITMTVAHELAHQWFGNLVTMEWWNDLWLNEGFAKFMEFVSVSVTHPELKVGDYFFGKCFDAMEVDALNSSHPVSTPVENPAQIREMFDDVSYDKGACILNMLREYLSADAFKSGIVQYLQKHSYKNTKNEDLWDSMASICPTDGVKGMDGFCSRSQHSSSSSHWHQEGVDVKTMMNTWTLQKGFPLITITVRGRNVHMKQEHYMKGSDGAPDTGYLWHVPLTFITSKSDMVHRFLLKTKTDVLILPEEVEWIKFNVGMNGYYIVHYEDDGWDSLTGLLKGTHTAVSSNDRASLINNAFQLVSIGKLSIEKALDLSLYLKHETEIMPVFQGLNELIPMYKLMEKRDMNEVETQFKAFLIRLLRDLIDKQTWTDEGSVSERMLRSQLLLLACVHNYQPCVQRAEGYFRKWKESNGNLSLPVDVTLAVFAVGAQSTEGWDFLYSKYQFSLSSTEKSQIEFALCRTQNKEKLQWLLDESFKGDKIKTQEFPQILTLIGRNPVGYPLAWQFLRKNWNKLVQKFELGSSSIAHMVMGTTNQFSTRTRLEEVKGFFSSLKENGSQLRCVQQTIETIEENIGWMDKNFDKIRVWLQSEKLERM
MITF TRPM1 HTS – activators of MITF-driven TRPM1 promoter reporter, primary screen, cell-based, SK-MEL-5, luciferase, single point; activation, % at 12.5 µM; SK-MEL-5 TRPM1-promoter luciferase, 24 h; % of positive control, neutral wells = 0; 300,000 compounds, 0.75% hits;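 active = mean activation of at least 80% with every replicate also reaching 80%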;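 also: 0% = neutral control wells and 100% = parthenolide positive control wells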
Wnt act – Wnt/beta-catenin pathway activators, primary screen, cell-based, plate reader, single point; AID 743398, 2014; activation, % at 9.35 µM; Wnt/beta-catenin reporter cell assay, activator; 300,000 compounds, 1.2% hits; in the data active = activation above about 30%, passing the limit was not always enough;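 also: 0% = neutral control wells and 100% = positive control wells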
* hit, by the source's call; ? = inconclusive; . = not tested or not shown; [ ] = dose if it differs, or a comment. Compounds with a hit are over-represented: about 3.5% of the library has one in this group of screens.

SMILES	esBAF inh	Cneo AK release	Env fusion inh	ERAP1 HTS inh	MITF TRPM1 HTS	Wnt act
O=C(C[C@@H]1CC[C@@H](NC(=O)Nc2ccc(C(F)(F)F)cc2)[C@@H](CO)O1)NCc1cccc(F)c1	2	71	-2[16.7 µM]	-3	.	.
CC1(C)Oc2ccc3ccc(=O)oc3c2-c2cn[nH]c21	-8	2	.	.	13	.
Cc1cccc(C(=O)CC(=O)c2cc(Cl)ccc2O)c1	64*	-1	.	.	-34	.
CCCNC(=O)[C@H]1[C@H](CO)[C@H]2Cn3c(ccc(C4=CCCC4)c3=O)[C@H]2N1Cc1ccccc1	-2	4	.	1	.	.
Cc1ccc(-c2ccc(C(=O)O)c(C)n2)cc1	-5	-1	.	2	-8	-3
C[C@H]1CN([C@@H](C)CO)C(=O)Cc2cc(NC(=O)CCN3CCOCC3)ccc2O[C@@H]1CN(C)Cc1ccc2c(c1)OCO2	-2	-2	10[16.7 µM]	1	.	.
O=C(CC(=O)c1cc(Cl)ccc1O)c1ccccc1	49*	1	.	5	22	25
COc1cc(/C=C/C(=O)Nc2nnc(CC(C)(C)C)s2)cc(OC)c1OC	0	6	-12	-1	2	-2
O=c1oc(-c2cc3ccccc3o2)nc2sc3c(c12)CCCC3	53*	-2	.	-2	101*	15
CO[C@@H]1CN(C)C(=O)c2ccc(NC(=O)C3CC3)cc2OC[C@H](C)N(C(=O)c2ccncc2)C[C@H]1C	-4	81*	3[16.7 µM]	8	.	.
CCOC(=O)c1ccc(NC(=O)Nc2ccccn2)cc1	59*	.	-57	0	102*	15
Cc1ccc(S(=O)(=O)N2CC3(O)CN(C(=O)OC(C)C)N(C(=O)OC(C)C)CC3(OC(=O)NC3CCCC3)C2)cc1 (stereo unspecified)	8	-1	75*	0	.	-4
O=C(c1cccc(COc2cccc3ccccc23)c1)N1CCCC1	74*	1	-89	.	.	?
CCC(=O)N(C)C[C@@H]1Oc2cc(-c3ccccc3)ccc2S(=O)(=O)N([C@H](C)CO)C[C@@H]1C	-11	7	-1[16.7 µM]	0	.	.
O=C(CNC(=O)c1ccccc1)OC1CCCCC1	.	.	-18	-1	47	47*
COc1ccc(NC(=O)N(C)C[C@@H]2Oc3ccc(NS(=O)(=O)c4ccccc4)cc3CC(=O)N([C@@H](C)CO)C[C@H]2C)cc1	6	.	12[16.7 µM]	-1	.	.
Oc1ccc(N=Cc2ccc(OCc3ccccc3)cc2)cc1	48*	0	-31	2	-35	15
CC1CCN(CCCNC(=O)c2ccc3c(Cl)c4c(nc3c2)CCCC4)CC1	-9	.	57*	1	-18	-6
CC(C)(C)c1csc(NC(=O)Cc2cccs2)n1	.	.	-3	2	15	-2
CC(C)CCOC(=O)C[N+](C)(C)CCOC1CC2CCC1(C)C2(C)C (stereo unspecified)	.	.	76*	9	-5	-1
CC(=O)c1cccc(Nc2nc(-c3cccc([N+](=O)[O-])c3)cs2)c1	23	-2	72*	.	69	13
O=C(CC1CC1)N1CC(=O)N2[C@@H](CO)[C@H](c3ccc(C#Cc4ccccc4)cc3)[C@@H]2C1	.	.	.	-2	.	.
CN1CCN(C(=O)C[C@@H]2C=C[C@@H](NC(=O)Cc3ccccn3)[C@@H](CO)O2)CC1	2	-1	-13[16.7 µM]	4	.	.
Cc1c(C(=O)OCC(=O)NCC2CCCO2)cccc1[N+](=O)[O-] (stereo unspecified)	10	.	-2	-1	-11	37*
CC(C)NC(=O)N(C)C[C@H]1Oc2cc(Br)ccc2S(=O)(=O)N([C@H](C)CO)C[C@@H]1C	-4	3	-13[16.7 µM]	1	.	.
O=C1[C@H](Cc2ccccc2)CCn2cc(nn2)COCC2CCCN12 (stereo partly specified)	.	3	-28[16.7 µM]	2	.	.
O=C(C[C@@H]1C[C@H]2c3cc(NC(=O)c4cccnc4)ccc3O[C@H]2[C@@H](CO)O1)NCc1cccnc1	-6	-1	5[16.7 µM]	3	.	.
O=C(CSc1cn(CC(=O)N2CCOCC2)c2ccccc12)N1CCOCC1	3	3	-9	-1	-8	6
O=C(C[C@@H]1C=C[C@@H](NC(=O)c2ccc(F)cc2)[C@@H](CO)O1)NCc1ccncn1	0	52	9[16.7 µM]	-1	.	.
